This is an account of results in paper PMC10652724 (ACS Omega, 2023).

The conditions of data set [1]: nitrofuran metabolite; cited from earlier work.
The subject of data set [2] is T. b. rhodesiense IL1501. The data set can be described thus: In vitro trypanocidal activity, bloodstream forms, CellTiter-Glo. The data set is classed as cell-based, Trypanosoma brucei rhodesiense. A general note: ATP-based viability assays read luminescence as a measure of living cells.
Data set [3] deals with T. evansi Tansui. The description is as above. The data set is classed as cell-based, Trypanosoma evansi.
The subject of data set [4] is T. b. brucei GUTat3.1. The description is as above. The data set is classed as cell-based, Trypanosoma brucei brucei.
Data set [5] deals with T. congolense IL3000. The note with it: T. congolense IL3000 infected mice, cited from earlier work.
Data set [6] has as its system T. b. gambiense IL1922. Briefly: In vitro trypanocidal activity, bloodstream forms, CellTiter-Glo. The data set is classed as cell-based, Trypanosoma brucei gambiense.
A short description of data set [7]: In vitro cytotoxicity, Cell Counting Kit-8. The data set is classed as cell-based. The settings on record: bovine, MDBK cells (Madin–Darby bovine kidney). Put shortly: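 MDBK cells (1 × 10^4 cells/mL) incubated at 37°C for 72 h with test compound in […] twofold serial dilutions, 100 down to 0.39 μg/mL. Cell Counting Kit-8 added; OD450 read before and after a further 4 h incubation. Done in three replicates. CC50 from nonlinear regression curve fit, reported as mean ± SD.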
On the technique in general: Tetrazolium assays rely on reduction of a dye to a coloured formazan, in cell work by metabolically active cells.

Data set [8] relates to T. congolense IL3000. Briefly: In vitro trypanocidal activity, bloodstream forms, CellTiter-Glo. The data set is classed as cell-based, Trypanosoma congolense.
For data set [9], the system named is T. equiperdum IVM-t1. Described as above. The data set is classed as cell-based, Trypanosoma equiperdum.

Molecules are shown by their SMILES.

On to `NN1CC(=O)NC1=O` [1-aminihydantoin, 1-aminohydantoin], for which, in [1], the “metabolite present in edible pig tissues” value is 3 to 8 µg/kg.

One may read the IC50 as the concentration that gives 50% inhibition. What is called CC50 is the concentration at which the toxic effect on the cells reaches its halfway point. A lower CC50 goes with greater toxicity to the cells. In the case of `O=C1CN(/N=C/c2ccc([N+](=O)[O-])o2)C(=O)N1` [Nitrofurantoin, nitrofurantoin], the “Selectivity index (SI)” value turned out to be 43 in [2] (CC50 of MDBK/IC50 of Tbr IL1501); 44 in [3] (CC50 of MDBK/IC50 of Tev Tansui); 48 in [4] (CC50 of MDBK/IC50 of Tbb GuTat3.1); 39 in [6] (CC50 of MDBK/IC50 of Tbg IL1922); 174 in data set [8] (CC50 of MDBK/IC50 of Tc IL3000); 50 in data set [9] (CC50 of MDBK/IC50 of Teq IVM-t1). For the same molecule, the IC50 in data set [2] (Trypanosoma brucei, RHODESIENSE, 72 h, read-out: trypanocidal activity IC50 ± SD) came out at 1.69 ± 0.2 µM; in data set [3] (Trypanosoma evansi, 72 h, read-out: trypanocidal activity IC50 ± SD) it was 1.67 ± 0.07 µM; in data set [4] (Trypanosoma brucei, 72 h, read-out: trypanocidal activity IC50 ± SD), 1.51 ± 0.03 µM; in [6] (Trypanosoma brucei, GAMBIENSE, 72 h, read-out: trypanocidal activity IC50 ± SD), 1.85 ± 0.23 µM; in data set [8] (Trypanosoma congolense, 72 h, read-out: trypanocidal activity IC50 ± SD) it was 0.42 ± 0.05 µM; in data set [9] (Trypanosoma equiperdum, 72 h, read-out: trypanocidal activity IC50 ± SD), 1.45 ± 0.03 µM. Further, in [5], the minimum effective dose is given as 30 mg/kg. Besides, in data set [5] (dose ≥30 mg/kg), the survival and cure is on record as 100%. In [7], the midpoint of cytotoxicity, the CC50 at 72 h, lay at 73 ± 36.1 µM.
